Activity calls are given as the source filed them. The calls are words filed in the database; no cut-off is given here.
Experiments:
[1] = Synergistic cytotoxicity against human GIN28 cells assessed as combination index measured after 48 hrs in presence of 3-(4-chlorophenyl)-1-(2-chloro-2-phenylethyl)pyrazolo[3,4-d]pyrimidin-4-amine by Chou-Talalay assay; format: functional
Outline: (§1)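 Each drug pair dosed at a 1:1 molar ratio on the GBM lines and incubated 48 h. CI computed from three independent IC50 experiments (n = 3), reported as mean ± SD.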

[2] = Additive cytotoxicity against human GCE28 cells assessed as combination index measured after 48 hrs in presence of N-(3-bromophenyl)-1-(2-chloro-2-phenylethyl)6(2morpholinoethylsulfanyl)pyrazolo[3,4-d]pyrimidin-4-amine by Chou-Talalay assay; format: functional; outline: as §1
[3] = Cytotoxicity against human GIN28 cells derived from invasive region of GBM patient assessed as reduction in cell viability measured after 48 hrs by Prestoblue assay; format: functional, cell-based
Outline: (§2)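 Compounds diluted in DMEM containing 10% FBS and applied for 48 h. Viability read by PrestoBlue. IC50 calculated from three independent experiments, mean ± SE. Two-way ANOVA with Dunnett's multiple comparisons test.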

Homo sapiens [4] = organism: Homo sapiens; assay: Induction of apoptosis in human GCE28 cells assessed as increase in caspase 3/7 activation at 12.5 uM measured after 48 hrs by CellEvent caspase 3/7 probe based fluorescence analysis; format: functional, cell-based
Outline: (§3)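 Cells exposed 48 h to compounds diluted in 10% FBS DMEM. Activated caspase-3/7 detected with the CellEvent probe. Staurosporine 10.0 μM served as reference inducer. Mean ± SEM (n = 3). Two-way ANOVA with Dunnett's test.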

[5] = Additive cytotoxicity against human GIN28 cells assessed as combination index measured after 48 hrs in presence of N-(3-bromophenyl)-1-(2-chloro-2-phenylethyl)6(2morpholinoethylsulfanyl)pyrazolo[3,4-d]pyrimidin-4-amine by Chou-Talalay assay; format: functional; outline: as §1
Homo sapiens [6] = organism: Homo sapiens; assay: Induction of apoptosis in human GIN8 cells assessed as increase in caspase 3/7 activation at 12.5 uM measured after 48 hrs by CellEvent caspase 3/7 probe based fluorescence analysis; format: functional, cell-based; outline: as §3
[7] = target: Serine/threonine-protein kinase Sgk1 (Homo sapiens, UniProt O00141, S422D); assay: Inhibition of human N-terminal His6-tagged N-truncated human SGK1 harboring S422D mutant expressed in Sf21 cells using Sgktide-peptide as substrate in presence of [gamma-32P]ATP by scintillation counting method
[8] = Additive cytotoxicity against human GIN8 cells assessed as combination index measured after 48 hrs in presence of N-(3-bromophenyl)-1-(2-chloro-2-phenylethyl)6(2morpholinoethylsulfanyl)pyrazolo[3,4-d]pyrimidin-4-amine by Chou-Talalay assay; format: functional; outline: as §1
[9] = Synergistic cytotoxicity against human GCE28 cells assessed as combination index measured after 48 hrs in presence of 3-(4-chlorophenyl)-1-(2-chloro-2-phenylethyl)pyrazolo[3,4-d]pyrimidin-4-amine by Chou-Talalay assay; format: functional; outline: as §1
[10] = Cytotoxicity against human GCE28 cells derived from central tumor core of GBM patient assessed as reduction in cell viability measured after 48 hrs by Prestoblue assay; format: functional, cell-based; outline: as §2
[11] = Cytotoxicity against human GIN8 cells derived from invasive region of GBM patient assessed as reduction in cell viability measured after 48 hrs by Prestoblue assay; format: functional, cell-based; outline: as §2
[12] = Antagonistic cytotoxicity against human GIN8 cells assessed as combination index measured after 48 hrs in presence of 3-(4-chlorophenyl)-1-(2-chloro-2-phenylethyl)pyrazolo[3,4-d]pyrimidin-4-amine by Chou-Talalay assay; format: functional; outline: as §1
Homo sapiens [13] = organism: Homo sapiens; assay: Induction of apoptosis in human GIN28 cells assessed as increase in caspase 3/7 activation at 12.5 uM measured after 48 hrs by CellEvent caspase 3/7 probe based fluorescence analysis; format: functional, cell-based; outline: as §3
[14] = Synergistic cytotoxicity against human GIN28 cells assessed as combination index measured after 48 hrs in presence of N-(3-bromophenyl)-1-(2-chloro-2-phenylethyl)-6-(2-morpholinoethylsulfanyl)pyrazolo[3,4-d]pyrimidin-4-amine by Chou-Talalay assay; format: functional
Outline: (§4)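 Two kinase inhibitors were combined at a 1:1 molar ratio, diluted in DMEM with 10% FBS, and incubated with the GBM cells for 48 h. Viability was read by PrestoBlue. Combination index values were calculated from three independent IC50 experiments (n = 3) and are reported as mean ± SD.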

[15] = Synergistic cytotoxicity against human GIN8 cells assessed as combination index measured after 48 hrs in presence of N-(3-bromophenyl)-1-(2-chloro-2-phenylethyl)-6-(2-morpholinoethylsulfanyl)pyrazolo[3,4-d]pyrimidin-4-amine by Chou-Talalay assay; format: functional; outline: as §4
[16] = Synergistic cytotoxicity against human GIN28 cells assessed as combination index measured after 48 hrs in presence of 2-[[4-(2-phenylethylamino)-1-[styryl]pyrazolo[3,4-d]pyrimidin-6-yl]amino]ethanol by Chou-Talalay assay; format: functional; outline: as §1
[17] = Synergistic cytotoxicity against human GCE28 cells assessed as combination index measured after 48 hrs in presence of 2-[[4-(2-phenylethylamino)-1-[styryl]pyrazolo[3,4-d]pyrimidin-6-yl]amino]ethanol by Chou-Talalay assay; format: functional; outline: as §1
[18] = Antagonistic cytotoxicity against human GIN8 cells assessed as combination index measured after 48 hrs in presence of 2-[[4-(2-phenylethylamino)-1-[styryl]pyrazolo[3,4-d]pyrimidin-6-yl]amino]ethanol by Chou-Talalay assay; format: functional; outline: as §1
[19] = Synergistic cytotoxicity against human GCE28 cells assessed as combination index measured after 48 hrs in presence of N-(3-bromophenyl)-1-(2-chloro-2-phenylethyl)-6-(2-morpholinoethylsulfanyl)pyrazolo[3,4-d]pyrimidin-4-amine by Chou-Talalay assay; format: functional; outline: as §1

Chain of Serine/threonine-protein kinase Sgk1 (O00141 whole entry S422D, the tested form may be a part): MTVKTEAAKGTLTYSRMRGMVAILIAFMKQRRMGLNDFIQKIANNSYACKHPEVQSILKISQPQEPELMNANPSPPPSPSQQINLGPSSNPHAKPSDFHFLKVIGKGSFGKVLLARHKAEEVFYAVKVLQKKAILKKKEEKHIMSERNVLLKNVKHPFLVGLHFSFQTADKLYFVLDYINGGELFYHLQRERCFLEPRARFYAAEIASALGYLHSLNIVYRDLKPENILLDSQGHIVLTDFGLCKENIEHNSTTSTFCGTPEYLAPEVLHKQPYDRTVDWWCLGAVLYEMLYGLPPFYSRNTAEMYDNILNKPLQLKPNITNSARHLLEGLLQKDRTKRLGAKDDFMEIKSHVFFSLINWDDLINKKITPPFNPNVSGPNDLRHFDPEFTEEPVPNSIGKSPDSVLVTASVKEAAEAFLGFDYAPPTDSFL

Row | SMILES | CI [1] | CI [2] | IC50 [3] | Activity (Homo sapiens [4]) | CI [5] | Activity (Homo sapiens [6]) | Ki [7] | CI [8] | CI [9] | IC50 [10] | IC50 [11] | CI [12] | Activity (Homo sapiens [13]) | CI [14] | CI [15] | CI [16] | CI [17] | CI [18] | CI [19]
1 | OCCNc1nc(NCCc2ccccc2)c2cnn(/C=C/c3ccccc3)c2n1 | 0.57 | 0.97 | 14.4 µM | Active | 0.9 | Active | 0.6 µM | 0.99 | 0.46 | 10.7 µM | 10.5 µM | 1.13 | inactive | – | – | – | – | – | –
2 | Nc1ncnc2c1c(-c1ccc(Cl)cc1)nn2CC(Cl)c1ccccc1 (configuration not stated) | – | – | 49.8 µM | – | – | – | – | – | – | 47.6 µM | 54.7 µM | – | – | 0.76 | 0.53 | 0.57 | 0.46 | 1.13 | 0.88

From ChEMBL document CHEMBL4613280, “Development of Pyrazolo[3,4-d]pyrimidine Kinase Inhibitors as Potential Clinical Candidates for Glioblastoma Multiforme” (ACS Med Chem Lett, 2020)
